# A selection: hits, their analogues and other compounds. The true share with any hit is near 1.6%.
# eIF4H FP inh: human eIF4H binding inhibitors, primary screen, translation initiation inhibitor project, biochemical, uHTS, fluorescence polarization | Eukaryotic translation initiation factor 4H (Homo sapiens), Q15056 | eIF4H fluorescence polarization binding assay | inhibition, % at 35 µM | 290,000 compounds, 0.94% hits | AID 2012, 2009;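 further: calls also rest on retests at 20 µM and on dose response follow-up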
# MLLE-PAM2 inh: inhibitors of PABP1 MLLE–PAM2 peptide binding, primary screen, biochemical, fluorescence polarization, FITC-PAM2, GST-MLLE | Polyadenylate-binding protein 1 (Homo sapiens), P11940 | inhibition, % at 20 µM | 360,000 compounds, 0.36% hits; in the data active means inhibition above about 35%, passing the limit was not always enough;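 further: plate controls were DMSO wells with GST-MLLE for no effect and wells lacking GST-MLLE protein for full effect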
# TCR-CD3 inh: inhibitors of human TCR-CD3 interaction, primary screen, biochemical, fluorescence, TAMRA-labeled TCR probe | T-cell receptor (TCR) | inhibition, % at 9.4 µM | 360,000 compounds, 0.37% hits | AID 651800, 2012; in the data active means inhibition above about 19%;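 further: recombinant mutant TCR 2C K166C tagged with TAMRA read by polarization; 0% = receptor in buffer alone and 100% = receptor with positive control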
# RBBP9 inh: human RBBP9 inhibitors, primary screen, biochemical, fluorescence polarization, FP-Rh probe, HTS. Serine hydrolase RBBP9 (Homo sapiens), O75884. recombinant RBBP9. inhibition, % at 7.94 µM. 220,000 compounds, 0.2% hits. AID 1515, 2009;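 active means inhibition above the campaign mean of all tested compounds plus 3 SD, cut at about 14% in these data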;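 further: plate controls were DMSO wells with RBBP9 for no effect and wells lacking RBBP9 protein for full effect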
# Target sequence (O75884 whole entry, looked up): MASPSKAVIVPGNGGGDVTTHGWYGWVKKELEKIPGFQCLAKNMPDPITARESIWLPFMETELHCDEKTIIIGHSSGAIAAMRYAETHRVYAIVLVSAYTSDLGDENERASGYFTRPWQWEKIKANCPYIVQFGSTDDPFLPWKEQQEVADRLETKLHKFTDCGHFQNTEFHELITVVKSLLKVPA
#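 System: RBBP9 protein | Quantity: 2.5 µM RBBP9 dispensing solution, before mixing | Reagent: FP-Rh probe, 375 nM dispensing solution | Timing: Enzyme-compound preincubation 30 min, then probe labeling 45 min, 25 °C | Measured by: Fluorescence polarization | Read-out: % inhibition | Replication: One well per compound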
# PABP FP inh: PABP poly(A) RNA binding inhibitors, primary screen, biochemical, fluorescence polarization, uHTS; Polyadenylate-binding protein 1 (Homo sapiens), P11940; calls only at 35 µM; 290,000 compounds, 1% hits;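 further: calls also rest on retests at 20 µM and on dose response follow-up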
# * = called active by the depositor; i = inactive; ? = inconclusive; . = no result shown; + = active, no number. Unless noted, how the calls were made is not given here.
SMILES,eIF4H FP inh,MLLE-PAM2 inh,TCR-CD3 inh,RBBP9 inh,PABP FP inh
C[C@H](CO)N1C[C@H](C)[C@H](CN(C)C(=O)NC2CCCCC2)OCc2cnnn2CCCC1=O,.,.,-13,.,.
NS(=O)(=O)c1cccc(NC(=O)CSc2ccccn2)c1,-3,-1,10,2,+
CN(C(=O)c1ccc(NC(=O)Cc2cccc(NC(=O)C3CCN(C(=O)CCc4ccccc4)CC3)c2)cc1)C1CC1,.,.,-5,.,.
CCN(CC)C(=O)CSc1nnc2nnc3cc(C)ccc3n12,?,40*,-5,2,?
Cc1cc(/C=C\c2nc(O)c([N+](=O)[O-])c(=O)[nH]2)c(C)n1-c1ccccc1,62*,-12,1,-7,i
CCOc1ccc(S(=O)(=O)N(CC(=O)N/N=C/c2ccc(-c3ccc([N+](=O)[O-])cc3)o2)c2ccccc2)cc1,79*,-31,-2,-8,+
Cc1ccc(-c2csc3ncnc(OCC(=O)NC(=O)NCc4ccco4)c23)cc1,21*,2,-5,-15,i
O=[N+]([O-])c1ccc(N/N=C/c2ccc(O)c(O)c2O)c(S(=O)(=O)N2CCOCC2)c1,90,-14,11,-1,+
COc1ccc(C(C)(C)C)cc1NC(=S)NCCN1CCOCC1,-2,5,-1,-2,+
COC(=O)Cc1c([C@H](C)[C@@H](OC)c2ccccc2Br)nnn1Cc1ccccc1,.,.,4,.,.
CCN(CC)c1ccc(N=Cc2ccc([N+](=O)[O-])o2)cc1,72*,-17,5,2,+
CCc1c(C)sc(NC(=O)c2cc(C3CC3)on2)c1C#N,-8,36*,2,.,i
O=S1(=O)CC(N2CCC(c3ccccc3)CC2)CN1Cc1cn(Cc2ccc(C(F)(F)F)cc2)nn1 (stereo not given),.,.,0,.,.
CC(C)C(=O)Nc1c2c(nn1-c1ccc(F)cc1)CSC2,1,-1,3,.,i
O=C(CSc1nccc(=O)[nH]1)N1CCCc2ccccc21,-6,38*,7,-7,i
C=CCn1c(O)c(N=NC(=O)CNC(=O)/C=C/c2ccc(OC)cc2)c2ccccc21,-2,-7,9,-2,i
Cc1cc(C(=O)CSc2nc(N)cc(N)n2)c(C)n1-c1cccc(C(F)(F)F)c1,56*,-14,0,-9,i
O=C(COc1ccccc1)Nc1nc(-c2ccncc2)cs1,-10,35*,-5,.,i
CC(C)OCCCn1c(-c2ccco2)nc2nc3ccccc3nc21,?,-18,-4,-7,i
Nc1nc(=S)c2ncn(C3OC(CO)C(O)C3O)c2[nH]1 (stereo not given),89*,29,17,-7,+
COC(=O)c1ccc2c(=O)n(NC(=O)C(c3ccccc3)c3ccccc3)c(=S)[nH]c2c1,3,38*,-9,-4,i
CC(=O)Nc1ccc(N2C(=O)CSC2c2ccc(F)cc2)cc1 (stereo not given),98*,5,-7,-9,+
OCC(CCc1c[nH]c2ccccc12)c1c[nH]c2ccccc12 (stereo not given),.,.,-4,.,.
CCOC(=O)CCC(NC(=O)c1ccc(NCN2C(=O)c3ccccc3C2=O)cc1)C(=O)OCC (stereo not given),-3,13,-1,-10,i
CC(C)(C)c1ccc(C#C[C@@H]2C=C[C@@H](O)[C@@H](COC(=O)NCc3ccccc3)O2)cc1,.,.,5,.,.
SMILES,eIF4H FP inh,MLLE-PAM2 inh,TCR-CD3 inh,RBBP9 inh,PABP FP inh
O=c1cc(O)n(-c2ccccc2F)c(=S)[nH]1,46*,-2,-25,-6,+
O=CNc1ccc2c3c(cccc13)-c1ccccc1-2,.,47*,-4,.,.
Cc1ccc(NC(=O)N2CC(C)OC(C)C2)cc1[N+](=O)[O-] (stereo not given),.,.,3,.,.
CSc1nsc(NC(=O)OCc2ccc(Cl)cc2)n1,2,-3,-4,.,i
O=C(NC1CCCC1)[C@@H]1CCCN1C(=O)[C@H](Cc1cccnc1)NC(=O)N1CCOCC1,.,.,5,.,.
O=C(CCN1C(=O)/C(=C/c2ccccc2F)SC1=S)NCCCN1CCOCC1,0,19,1,.,i
NC(CCc1ccccc1)c1csc(Nc2nncc3ccccc23)n1 (stereo not given),.,-10,-8,.,.
CSc1c(C#N)c(N)nc2sc(C(=O)c3ccccc3)c(N)c12,85*,11,13,7,+
Cc1cccc(-c2cccc3[nH]c4c(c23)CCN2C(=O)[C@H]3[C@H](C)ON(C)[C@H]3C[C@@H]42)c1,.,.,1,.,.
COC(=O)N1C[C@H](OCc2cn(-c3ccc(OC)cc3)nn2)[C@H]2C[C@@H]1c1ccccc1O2,.,.,4,.,.
CC(C)C1CC(N(C)C)=CC(=S)N1 (stereo not given),.,.,0,.,.
COc1ccc(C(C)c2cc3c(cc2OCC(=O)O)OCO3)cc1 (stereo not given),.,.,5,.,.
CC(C)(C)c1ccc(C#C[C@@H]2C=C[C@H]3OC(=O)CC/C=C/CCC(=O)OC[C@H]3O2)cc1,.,.,3,.,.
COC(=O)[C@]1(Cc2ccccc2)NC=C(C(=O)c2ccc(F)cc2)[C@@H]1c1ccccc1,.,.,7,.,.
O=C(O)CC(SCC(=O)Nc1ccc(S(=O)(=O)N2CCCC2)cc1)C(=O)O (stereo not given),-10,40*,0,3,i
O=C(CSc1nnc(Cc2cc(=O)[nH]c(=O)[nH]2)n1-c1ccc(Cl)cc1)NC1CCCC1,62*,31,-4,-8,+
Cc1oc2c(c(C)nn2-c2ccccc2)c(=O)c1Cl,.,.,5,.,.
COc1cccc(CN(C)CC(=O)Nc2ccccc2C(=O)NC2CC2)c1,.,89*,0,.,.
CCCNc1nc2ccccc2c(=O)[nH]1,-4,12,-10,-7,i
CCN(CC(=O)NCc1ccc(F)cc1)C(=O)COc1ccc2ccccc2c1,-18,-5,0,1,i
O=C(/C=C/c1ccc(Br)cc1)NC(=O)c1ccccc1O,-4,-3,-2,2,i
COC(=O)[C@]12C[C@H](CC(=O)N3CCC(c4ccccc4)CC3)C(=O)N(Cc3ccccc3)C1=C[C@H](C(C)(C)C)O[C@@H]2C,.,.,4,.,.
O=[N+]([O-])c1cc(Br)c(O)c(C=Nc2ccc(N3CCOCC3)cc2)c1,43,6,49*,-2,i

# Assay outcomes (PubChem BioAssay)
